Laboratory results reported in ChEMBL document CHEMBL1146313, “Design and synthesis of piperidine farnesyltransferase inhibitors with reduced glucuronidation potential” (Bioorg Med Chem, 2007).

assay: Metabolic stability in mouse liver microsomes; type: ADME, Microsome
Outline: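 Compound at 0.0010 mg/mL final was preincubated 5.0 min at 37 °C with mouse liver microsomes (1.0 mg/mL final, 100 mmol/L potassium phosphate, pH 7.4). Reaction was started with NADPH-generating system, NADPH system plus UDPGA (100 mmol/L), or UDPGA alone, then run 30 min at 37 °C. Quenched with acetonitrile internal standard and read by HPLC. Residual ratio is the 30-min concentration divided by the initial concentration.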

Stability | Structure (SMILES)
Stable | CCc1ccccc1[C@H]1CCN(Cc2cccnc2)[C@@H](c2ccc(O)c(NS(N)(=O)=O)c2)[C@@H]1[N+](=O)[O-] (racemic)

assay: Inhibition of human FTase
Outline: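 Human FTase (50 ng purified enzyme) with His6-K-Ras4B (1 µM) and [3H]farnesyl diphosphate (500 nM) in 50 mM Tris-HCl pH 7.7, 5 mM MgCl2, 5 µM ZnCl2, 2 mM DTT, 0.2% octyl-glucoside. Incubated 30 min at room temperature, stopped with SDS. Protein precipitated with cold trichloroacetic acid and filter-collected, then 3H counted. Percent inhibition calculated against DMSO vehicle control.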

IC50 [nM] | Structure (SMILES)
> 500 | Cn1cnc(CN2CC[C@@H](c3ccccc3Br)[C@H]([N+](=O)[O-])[C@H]2c2ccccc2)c1 (racemic)
17 | Cn1cncc1CN1CC[C@@H](c2ccccc2Br)[C@H]([N+](=O)[O-])[C@H]1c1ccccc1 (racemic)
> 500 | CCc1ccccc1[C@@H]1CCN(Cc2cccnc2)[C@@H](c2ccccc2)[C@H]1C(=O)O (racemic)
42 | CCc1ccccc1[C@@H]1CCN(Cc2cccnc2)[C@@H](c2ccccc2)[C@H]1C(C)=O (racemic)
95 | CCc1ccccc1[C@@H]1CCN(Cc2cccnc2)[C@@H](c2ccccc2)[C@H]1C(=O)OC (racemic)
> 500 | O=[N+]([O-])[C@@H]1[C@@H](c2ccc(O)c(I)c2)N(Cc2cccnc2)CC[C@H]1c1ccccc1Br (racemic)
3.7 | O=[N+]([O-])[C@@H]1[C@@H](c2ccc(O)c(O)c2)N(Cc2cccnc2)CC[C@H]1c1ccccc1Br (racemic)
180 | COc1cc([C@@H]2[C@@H]([N+](=O)[O-])[C@H](c3ccccc3Br)CCN2Cc2cccnc2)ccc1O (racemic)
46 | CCc1ccccc1[C@@H]1CCN(Cc2cccnc2)[C@H](c2ccc(O)c(N)c2)[C@H]1[N+](=O)[O-] (racemic)
50 | CCNc1cc([C@@H]2[C@@H]([N+](=O)[O-])[C@H](c3ccccc3Br)CCN2Cc2cccnc2)ccc1O (racemic)
27 | CC(=O)Nc1cc([C@H]2[C@H]([N+](=O)[O-])[C@@H](c3ccccc3Br)CCN2Cc2cccnc2)ccc1O (racemic)
14 | COC(=O)Nc1cc([C@H]2[C@H]([N+](=O)[O-])[C@@H](c3ccccc3Br)CCN2Cc2cccnc2)ccc1O (racemic)
4.6 | CCc1ccccc1[C@H]1CCN(Cc2cccnc2)[C@@H](c2ccc(O)c(NS(C)(=O)=O)c2)[C@@H]1[N+](=O)[O-] (racemic)
5.9 | CCS(=O)(=O)Nc1cc([C@H]2[C@H]([N+](=O)[O-])[C@@H](c3ccccc3Br)CCN2Cc2cccnc2)ccc1O (racemic)
3 | NS(=O)(=O)Nc1cc([C@H]2[C@H]([N+](=O)[O-])[C@@H](c3ccccc3Br)CCN2Cc2cccnc2)ccc1O (racemic)
270 | Cc1ccc(S(=O)(=O)Nc2cc([C@H]3[C@H]([N+](=O)[O-])[C@@H](c4ccccc4Br)CCN3Cc3cccnc3)ccc2O)cc1 (racemic)
4.5 | CCc1ccccc1[C@H]1CCN(Cc2cccnc2)[C@@H](c2ccc(O)c(NS(N)(=O)=O)c2)[C@@H]1[N+](=O)[O-] (racemic)
> 500 | COc1ccc([C@@H]2[C@@H]([N+](=O)[O-])[C@H](c3ccccc3Br)CCN2Cc2cccnc2)cc1 (racemic)
16 | O=[N+]([O-])[C@@H]1[C@@H](c2ccccc2)N(Cc2cccnc2)CC[C@H]1c1ccccc1Br (racemic)
36 | O=[N+]([O-])[C@@H]1[C@@H](c2ccsc2)N(Cc2cccnc2)CC[C@H]1c1ccccc1Br (racemic)

IC50 [nM] | Structure (SMILES)
12 | CCc1ccccc1[C@@H]1CCN(Cc2cccnc2)[C@H](c2ccc(O)c(NCc3ccncc3)c2)[C@H]1[N+](=O)[O-] (racemic)
25 | O=[N+]([O-])[C@H]1[C@H](c2ccccc2Br)CCN(Cc2cccnc2)[C@H]1c1ccccn1 (racemic)
> 500 | O=[N+]([O-])[C@@H]1[C@@H](c2cccnc2)N(Cc2cccnc2)CC[C@H]1c1ccccc1Br (racemic)
4.3 | CS(=O)(=O)Nc1cc([C@H]2[C@H]([N+](=O)[O-])[C@@H](c3ccccc3Br)CCN2Cc2cccnc2)ccc1O (racemic)
15 | NC(=O)Nc1cc([C@H]2[C@H]([N+](=O)[O-])[C@@H](c3ccccc3Br)CCN2Cc2cccnc2)ccc1O (racemic)
13 | Nc1cc([C@@H]2[C@@H]([N+](=O)[O-])[C@H](c3ccccc3Br)CCN2Cc2cccnc2)ccc1O (racemic)
98 | CC(C)Nc1cc([C@@H]2[C@@H]([N+](=O)[O-])[C@H](c3ccccc3Br)CCN2Cc2cccnc2)ccc1O (racemic)
6.2 | CCc1ccccc1[C@H]1CCN(Cc2cccnc2)[C@@H](c2ccc(O)c(NC(N)=O)c2)[C@@H]1[N+](=O)[O-] (racemic)
121 | CCc1ccccc1[C@@H]1CCN(Cc2cccnc2)[C@H](c2ccc(O)c(NCc3ccccc3)c2)[C@H]1[N+](=O)[O-] (racemic)
23 | CCc1ccccc1[C@@H]1CCN(Cc2cccnc2)[C@H](c2ccc(O)c(NCc3ccccn3)c2)[C@H]1[N+](=O)[O-] (racemic)
24 | CCc1ccccc1[C@@H]1CCN(Cc2cccnc2)[C@H](c2ccc(O)c(NCc3cccnc3)c2)[C@H]1[N+](=O)[O-] (racemic)
5.4 | O=[N+]([O-])[C@@H]1[C@@H](c2ccc(O)cc2)N(Cc2cccnc2)CC[C@H]1c1ccccc1Br (racemic)
> 500 | O=[N+]([O-])c1cc([C@@H]2[C@@H]([N+](=O)[O-])[C@H](c3ccccc3Br)CCN2Cc2cccnc2)ccc1O (racemic)
> 500 | CCc1ccccc1[C@@H]1CCN(Cc2cccnc2)[C@@H](c2ccccc2)[C@H]1C(=O)NC (racemic)
> 500 | O=[N+]([O-])[C@@H]1[C@@H](c2ccc3[nH]cnc3c2)N(Cc2cccnc2)CC[C@H]1c1ccccc1Br (racemic)
> 500 | CCc1ccccc1[C@@H]1CCN(Cc2cccnc2)[C@@H](c2ccccc2)[C@H]1CO (racemic)
> 500 | C=CCOC(=O)[C@H]1[C@H](c2ccccc2CC)CCN(Cc2cccnc2)[C@H]1c1ccccc1 (racemic)
> 500 | O=[N+]([O-])[C@@H]1[C@@H](c2ccccc2)N(Cc2cnc[nH]2)CC[C@H]1c1ccccc1Br (racemic)
44 | N#Cc1ccc(Cn2cncc2CN2CC[C@@H](c3ccccc3Br)[C@H]([N+](=O)[O-])[C@H]2c2ccccc2)cc1 (racemic)
